According to ChEMBL document CHEMBL1157654, “Synthesis and in vitro biological evaluation of carbon-11-labeled quinoline derivatives as new candidate PET radioligands for cannabinoid CB2 receptor imaging” (Bioorg Med Chem, 2010):

Legend:
Cannabinoid receptor 2 [1] = molecular target: T1, Cannabinoid receptor 2 (Homo sapiens, UniProt P34972); test: Displacement of [3H]CP-55940 from CB2 receptor at 10 uM
Cannabinoid receptor 1 [2] = molecular target: T2, Cannabinoid receptor 1 (Homo sapiens, UniProt P21554); test: Displacement of [3H]CP-55940 from CB1 receptor
In short: (§1)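 Radioligand competition binding at CB1 or CB2 with [³H]CP55940; CP55940 reference. Ki (nM) obtained from non-linear regression of competition binding isotherms (secondary assay).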

Cannabinoid receptor 2 [3] = molecular target: T1, Cannabinoid receptor 2; test: Displacement of [3H]CP-55940 from CB2 receptor; in short: as §1
Cannabinoid receptor 1 [4] = molecular target: T2, Cannabinoid receptor 1; test: Displacement of [3H]CP-55940 from CB1 receptor at 10 uM
[5] = Selectivity ratio of Ki for CB1 receptor to Ki for CB2 receptor
In short: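 Ratio of CB1 Ki to CB2 Ki, both from [³H]CP55940 competition binding (pH 7.4 Tris–HCl/EDTA/MgCl₂/BSA buffer) with Ki fitted by non-linear regression of competition isotherms.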

T2 sequence (P21554 whole entry): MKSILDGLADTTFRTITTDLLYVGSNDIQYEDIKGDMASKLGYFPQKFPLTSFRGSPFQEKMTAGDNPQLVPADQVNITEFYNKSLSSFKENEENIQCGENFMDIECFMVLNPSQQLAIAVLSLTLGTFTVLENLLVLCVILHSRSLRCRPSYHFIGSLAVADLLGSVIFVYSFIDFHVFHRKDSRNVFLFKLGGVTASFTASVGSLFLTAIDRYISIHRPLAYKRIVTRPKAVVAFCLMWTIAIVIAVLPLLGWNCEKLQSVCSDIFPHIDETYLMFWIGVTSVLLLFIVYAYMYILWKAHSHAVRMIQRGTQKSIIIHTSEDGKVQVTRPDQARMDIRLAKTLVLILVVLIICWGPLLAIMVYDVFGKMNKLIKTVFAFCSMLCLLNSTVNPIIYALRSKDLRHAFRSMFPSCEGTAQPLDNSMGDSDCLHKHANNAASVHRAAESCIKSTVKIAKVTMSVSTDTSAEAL
T1 sequence (P34972 whole entry): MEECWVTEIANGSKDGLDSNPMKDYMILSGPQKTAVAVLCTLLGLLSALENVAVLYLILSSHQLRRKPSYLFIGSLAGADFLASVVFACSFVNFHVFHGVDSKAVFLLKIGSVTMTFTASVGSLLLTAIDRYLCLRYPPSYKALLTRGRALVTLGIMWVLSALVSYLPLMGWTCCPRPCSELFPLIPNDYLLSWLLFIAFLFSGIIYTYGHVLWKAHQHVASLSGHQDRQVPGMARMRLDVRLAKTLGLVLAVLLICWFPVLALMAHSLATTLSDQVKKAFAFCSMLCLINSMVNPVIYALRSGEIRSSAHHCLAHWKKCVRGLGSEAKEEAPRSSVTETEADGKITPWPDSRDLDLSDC

SMILES	Activity (Cannabinoid receptor 2 [1]) [%]	Ki (Cannabinoid receptor 1 [2]) [nM]	Ki (Cannabinoid receptor 2 [3]) [nM]	Activity (Cannabinoid receptor 1 [4]) [%]	Ratio Ki [5]
CCCCCOc1c(OC)ccc2cc(C(=O)NCCc3ccc(F)cc3)c(=O)[nH]c12	101	> 10000	5.4	26.3	> 1850
CCCCCOc1c(OC)ccc2cc(C(=O)NCCCc3ccccc3)c(Cl)nc12	59.2	> 10000	1070	66.3	> 9.36
CCCCCOc1c(OC)ccc2cc(C(=O)NCCCc3ccccc3)c(=O)[nH]c12	104	323	10.3	51.4	31.3
CCCCCOc1c(OC)ccc2cc(C(=O)NCCc3ccc(Cl)cc3)c(=O)[nH]c12	102	> 10000	9.37	-9	> 1070
CCCCCOc1c(OC)ccc2cc(C(=O)NCCc3ccccc3)c(Cl)nc12	86.3	> 10000	497	73.7	> 20.1
CCCCCOc1c(OC)ccc2cc(C(=O)NCCc3ccccc3)c(=O)[nH]c12	103	196	6.92	63.4	28.3
CCCCCOc1c(OC)ccc2cc(C(=O)NCCc3ccc(F)cc3)c(Cl)nc12	104	2880	23.8	64.8	121
CCCCCOc1c(OC)ccc2cc(C(=O)NCCc3ccc(OC)cc3)c(Cl)nc12	65.9	> 10000	1330	71	> 7.51
CCCCCOc1c(OC)ccc2cc(C(=O)NCCc3ccc(Cl)cc3)c(Cl)nc12	74.1	> 10000	1010	34.4	> 9.92
CCCCCOc1c(OC)ccc2cc(C(=O)NCCc3ccc(OC)cc3)c(=O)[nH]c12	102	733	27.9	68.7	26.2
